Reference: ChEMBL document CHEMBL4251630, “Hydroxymethyl bioisosteres of phenolic GluN2B-selective NMDA receptor antagonists: Design, synthesis and pharmacological evaluation” (Eur J Med Chem, 2018)
pIC50, pKi: −log10 of the molar value.

Tests used:
[1] = Selectivity ratio of Ki for sigma-2 receptor in rat liver membranes to Ki for GluN2B receptor (unknown origin) expressed in mouse L(tk-) cell membranes; format: cell-based
[2] = (§1) Antagonist activity at GluN2B/GluN1a receptor (unknown origin) expressed in mouse L(tk-) cells assessed as cytoprotection against glycine/(S)-glutamate-induced cell death preincubated for 30 mins followed by glycine/(S)-glutamate addition measured after 6 hrs by LDH assay; format: cell-based; details: Homo sapiens, LTK
In short: (§2)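 L(tk-) cells co-expressing GluN1a/GluN2B (1:5), dexamethasone-induced. Wells blocked with DMEM/1 % BSA. Cells preincubated with test compound at 5 concentrations (e.g. 4 x 10-5 to 10-9 mol/L), in at least triplicate, 30 min at 37 °C. Glutamate/glycine (20 µM each, solution) then added for 6 h at 37 °C. Supernatant LDH measured by diaphorase/lactate/NAD+/INT mix, 45 min at 37 °C, absorbance 485 nm. (S)-ketamine 4 x 10-5 mol/L was the positive control.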

[3] = organism: Homo sapiens; experiment: as §1; format: cell-based; in short: as §2
[4] = biological target: Sigma non-opioid intracellular receptor 1 (Cavia porcellus, UniProt Q60492); experiment: Displacement of [3H]-(+)-pentazocine from sigma-1 receptor in guinea pig brain cortex membranes incubated for 120 mins measured for 5 mins by scintillation counting method; format: cell membranes
Sequence of Sigma non-opioid intracellular receptor 1 (Q60492 whole entry): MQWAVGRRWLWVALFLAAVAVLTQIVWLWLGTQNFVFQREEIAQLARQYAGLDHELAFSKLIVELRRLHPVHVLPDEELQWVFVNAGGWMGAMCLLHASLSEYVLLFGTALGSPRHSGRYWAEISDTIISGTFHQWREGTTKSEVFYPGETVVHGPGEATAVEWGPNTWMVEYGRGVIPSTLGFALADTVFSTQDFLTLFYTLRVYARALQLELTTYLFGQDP

[5] = Selectivity ratio of Ki for sigma-1 receptor in guinea pig brain cortex membranes to Ki for GluN2B receptor (unknown origin) expressed in mouse L(tk-) cell membranes; format: cell-based
[6] = biological target: T1, Sigma intracellular receptor 2 (Rattus norvegicus, UniProt Q5U3Y7); experiment: Displacement of [3H]-di-o-tolylguanidine from sigma-2 receptor in rat liver membranes incubated for 120 mins measured for 5 mins by scintillation counting method; format: cell membranes, Membrane
T1 sequence (Q5U3Y7 whole entry): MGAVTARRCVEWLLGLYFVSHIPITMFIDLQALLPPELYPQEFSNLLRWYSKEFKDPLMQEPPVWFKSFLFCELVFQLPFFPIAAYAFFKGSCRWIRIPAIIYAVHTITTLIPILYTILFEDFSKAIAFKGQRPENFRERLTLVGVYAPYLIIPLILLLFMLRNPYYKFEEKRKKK

[7] = biological target: T2, Glutamate receptor ionotropic, NMDA 2B (Homo sapiens, UniProt Q13224); experiment: Displacement of [3H]Ifenprodil from GluN2B receptor (unknown origin) expressed in mouse L(tk-) cell membranes incubated for 120 mins measured for 5 mins by scintillation counting method
T2 sequence (Q13224 whole entry): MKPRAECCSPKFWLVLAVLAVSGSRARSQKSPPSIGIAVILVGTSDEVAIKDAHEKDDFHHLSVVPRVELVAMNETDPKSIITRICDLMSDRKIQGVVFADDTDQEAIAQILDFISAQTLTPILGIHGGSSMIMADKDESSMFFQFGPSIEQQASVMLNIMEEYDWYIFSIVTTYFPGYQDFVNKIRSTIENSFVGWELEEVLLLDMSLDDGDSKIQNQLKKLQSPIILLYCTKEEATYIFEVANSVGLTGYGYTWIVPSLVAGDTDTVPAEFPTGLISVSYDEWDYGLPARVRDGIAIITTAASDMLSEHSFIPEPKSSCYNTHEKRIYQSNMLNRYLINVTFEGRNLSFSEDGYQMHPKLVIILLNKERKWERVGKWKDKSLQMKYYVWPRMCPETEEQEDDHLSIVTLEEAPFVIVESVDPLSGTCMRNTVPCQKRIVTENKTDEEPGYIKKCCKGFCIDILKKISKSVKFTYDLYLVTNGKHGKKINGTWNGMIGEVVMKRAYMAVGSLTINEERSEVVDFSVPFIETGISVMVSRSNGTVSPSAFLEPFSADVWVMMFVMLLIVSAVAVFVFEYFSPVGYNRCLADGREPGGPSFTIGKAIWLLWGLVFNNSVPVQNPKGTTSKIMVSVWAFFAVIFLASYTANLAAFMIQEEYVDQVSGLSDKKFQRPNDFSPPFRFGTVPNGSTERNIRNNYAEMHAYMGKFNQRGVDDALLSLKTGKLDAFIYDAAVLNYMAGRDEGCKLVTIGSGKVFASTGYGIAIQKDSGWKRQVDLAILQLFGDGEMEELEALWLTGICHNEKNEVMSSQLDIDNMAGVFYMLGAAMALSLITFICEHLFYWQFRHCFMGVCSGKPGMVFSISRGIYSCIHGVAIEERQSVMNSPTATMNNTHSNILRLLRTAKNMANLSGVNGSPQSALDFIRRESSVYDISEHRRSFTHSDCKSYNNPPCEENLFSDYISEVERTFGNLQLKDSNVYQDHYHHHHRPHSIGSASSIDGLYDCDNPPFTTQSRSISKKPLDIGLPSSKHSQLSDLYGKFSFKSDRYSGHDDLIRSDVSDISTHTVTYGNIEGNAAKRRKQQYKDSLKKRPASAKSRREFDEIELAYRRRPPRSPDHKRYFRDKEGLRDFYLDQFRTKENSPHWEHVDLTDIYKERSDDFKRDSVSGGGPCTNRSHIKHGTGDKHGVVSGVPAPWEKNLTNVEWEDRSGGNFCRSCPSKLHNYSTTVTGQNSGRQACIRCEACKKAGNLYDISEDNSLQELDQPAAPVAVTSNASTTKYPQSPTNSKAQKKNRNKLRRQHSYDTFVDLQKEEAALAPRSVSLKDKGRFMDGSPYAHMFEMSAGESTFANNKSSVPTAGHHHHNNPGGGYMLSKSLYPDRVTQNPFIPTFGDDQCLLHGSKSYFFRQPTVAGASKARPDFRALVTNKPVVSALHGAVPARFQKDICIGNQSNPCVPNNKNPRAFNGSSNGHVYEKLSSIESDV

[8] = organism: Sus scrofa; experiment: Displacement of [3H]-(+)-MK-801 from NMDA receptor PCP binding site in pig brain cortex membranes at 1 uM incubated for 120 mins measured for 5 mins by scintillation counting method relative to control; format: cell membranes
In short: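 Pig brain cortex membranes, about 100 µg protein, with 2 nM [3H]-(+)-MK-801 in 5 mM TRIS/1 mM EDTA, pH 7.5, at rt for 120 min. Test compound at 1 µM, in duplicate. Non-specific binding defined with 10 µM unlabeled (+)-MK-801. Filtration on polyethylenimine-soaked filtermats, then [3H] scintillation counting for 5 min per well. Value given as % inhibition of radioligand binding.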

[9] = biological target: T2, Glutamate receptor ionotropic, NMDA 2B; experiment: Displacement of [3H]Ifenprodil from GluN2B receptor (unknown origin) expressed in mouse L(tk-) cell membranes
In short: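 Dexamethasone-induced (4 µM, with 4 µM ketamine, 24 h) GluN1a/GluN2B L(tk-) cell membranes, about 20 µg protein. […] Filtration and 5-min [3H] counting. Ki by Cheng-Prusoff (Kd 7.6 nM). Mean ± SEM of three experiments, or a single run for weak binders.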

SMILES | Ratio Ki [1] | pIC50 [2] | inhibition [3] | pKi [4] | Ratio Ki [5] | pKi [6] | pKi [7] | inhibition [8] [%] | pKi [9]
OCc1ccc2c(c1)CCC(NCCCc1ccccc1)CC2 (stereo not drawn) | 5 to 6 | 5.28 | Dose-dependent effect | 6.25 | 5 to 6 | 6.23 | 7.00 | 0 | –
OCc1ccc2c(c1)CCC(NCCCCc1ccccc1)CC2 (stereo not drawn) | – | < 4.00 | – | 7.39 | 4 | 6.57 | 6.73 | 0 | –
Oc1ccc2c(c1)CCC(NCCCc1ccccc1)CC2 (stereo not drawn) | – | 4.60 | – | 6.91 | – | 7.49 | – | 0 | 7.55
COc1ccc2c(c1)CC[C@@H](NCCCc1ccccc1)C[C@H]2O (relative stereo) | – | – | – | – | – | – | – | – | 7.80
Oc1ccc2c(c1)CCC(NCCCCc1ccccc1)CC2 (stereo not drawn) | – | 5.52 | – | 6.68 | – | 7.02 | – | 25 | 7.68
CC(C(O)c1ccc(O)cc1)N1CCC(Cc2ccccc2)CC1 (stereo not drawn) [IFENPRODIL] | – | 6.23 | – | – | – | – | – | – | –
C[C@@H](CN1CCC(Cc2ccccc2)CC1)[C@@H](O)c1ccc(O)cc1 | – | 7.74 | – | – | – | – | 6.76 | – | –
